Target: Aldo-keto reductase family 1 member B1 (Rattus norvegicus, UniProt P07943)
Test: Inhibitory activity against aldose reductase in rat lens
How it was run: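 Rat lens enzyme: 100 lenses from frozen rat eyes homogenized in distilled water and centrifuged at 5 °C; the supernatant was brought to 40% ammonium sulfate saturation and the freshly prepared supernatant was used. NADPH loss was read at 340 nm for 3 min.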

Structure (SMILES) | IC50 [µM]
Cc1ccc(C(=O)N(C)CC(=O)O)cc1 | 13
CN(CC(=O)O)C(=O)c1ccccc1 | 23
O=C(O)CNC(=O)c1ccc(NC(=O)Cc2ccccc2)cc1 | 21
CN(CC(=O)O)C(=O)c1ccc([N+](=O)[O-])cc1 | 26
O=C(O)CNC(=O)c1cccc2ccccc12 | 220
CN(CC(=O)O)C(=O)c1cccc2ccccc12 | 40
CN(CC(=O)O)C(=O)c1ccc(F)cc1 | 8.8
CN(CC(=O)O)C(=O)c1ccc2ccccc2c1 | 19
O=C(O)CNC(=O)c1ccc(NC(=O)CCc2ccccc2)cc1 | 45
O=C(O)CNC(=O)c1ccc2ccccc2c1 | 70
O=C(O)CNC(=O)c1ccc(NC(=O)c2ccccc2)cc1 | 9.6
CN(CC(=O)O)C(=O)c1ccc(N)cc1 | 11
O=C(O)CNC(=O)c1cccc(NC(=O)c2ccccc2)c1 | 49

The remaining lines, values ahead:

IC50 [µM] | Structure (SMILES)
8.2 | O=C(O)CN(C(=O)c1ccc(F)cc1)c1ccccc1
19 | O=C(O)CN(C(=O)c1ccc2ccccc2c1)c1ccccc1
8.5 | O=C(O)CN(C(=O)c1cccc2ccccc12)c1ccccc1
6.3 | O=C(O)CN(C(=O)c1ccccc1)c1ccccc1
0.24 | O=C(O)CN(C(=O)c1ccc(NC(=O)c2ccccc2)cc1)c1ccccc1
3.7 | Cc1ccc(C(=O)N(CC(=O)O)c2ccccc2)cc1
0.56 | O=C(O)CN(C(=O)c1ccc([N+](=O)[O-])cc1)c1ccccc1
12 | Nc1ccc(C(=O)N(CC(=O)O)c2ccccc2)cc1
6.7 | COc1ccc(C(=O)N(C)CC(=O)O)cc1
2.8 | CN(CC(=O)O)C(=O)c1ccc(NC(=O)c2ccccc2)cc1
3.2 | COc1ccc(C(=O)N(CC(=O)O)c2ccccc2)cc1
